Data published in publication PMC3772679 (The European journal of neuroscience, 2012).
Where two headings read alike, the source gives them in different places.

Experiments:
[1] = biological target: GABAA receptors composed of α1β3γ2; conditions: heterologous expression systems; ref Belelli et al., 2003; cited from earlier work
[2] = tested on: PC GABAA receptor (GABAergic IPSC in Purkinje neurons); assay type: cell-based, mouse; conditions: for IPSC decay time constant in the presence of etomidate: 3 µM, 10 min
[3] = tested on: PC GABAA receptor (β1-subunit-containing); assay: Loreclezole inhibition of GABA-mediated current in cultured Purkinje cells; assay type: cell-based, rat; conditions: 30 µM
Method in brief: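 Cerebellar neurons plated on glass coverslips (2.8 × 10^5 cells), kept at 37 °C in 5% CO2 and recorded after 10–14 days in vitro. 1 s pulses of 20 µM GABA every 30 s until baseline stable; 30 µM test compound (DMSO stock diluted in saline) applied by local perfusion for 30 s, then kept through three more GABA pulses. 1 mM GABA given at end of recording. n = individual cells; mean ± SEM.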

In the case of `CCOC(=O)c1cncn1[C@H](C)c1ccccc1` [Etomidate], the EC50 [1] is listed as 4 µM, the “IPSC decay time constant in the presence of etomidate” value ([2]; slices 3 h after CA/CPR, P < 0.05 vs sham) is listed as 534.5 ± 42.3 ms and the “IPSC decay time constant in the presence of etomidate” value ([2]; slices from control sham-operated mice) is listed as 837 ± 128 ms.

In the case of `Cl/C(=C\n1cncn1)c1ccc(Cl)cc1Cl` [loreclezole], the “Initial reduction in GABA-mediated current” value ([3]; 30 s pre-application, 20 µM GABA pulses) is reported as 30% and the “Maximal decrease in GABA-mediated current with subsequent pulses of GABA” value ([3]; 20 µM GABA pulses every 30 s, n = 4) is reported as 65.5 ± 6.8%.

For picrotoxin, the “Effect on outward GABAergic IPSC in Purkinje neurons” value ([2]; data not shown) was “blocked”.
